The source made the active and inactive calls. No cut-off for these calls is given here.

Results on one molecule are retold here after ChEMBL document CHEMBL3616442, “Unconventional Knoevenagel-type indoles: Synthesis and cell-based studies for the identification of pro-apoptotic agents” (Eur J Med Chem, 2015).

Assay [1] has as its target Tubulin (Homo sapiens) (UniProt P68371+Q9H4B7+P0DPH7+P68366+Q13509+Q71U36+P04350+Q3ZCM7+P07437+P68363+Q9BQE3+Q6PEY2+Q13885+Q9BVA1+Q9BUF5). Briefly: Induction of Tubulin depolymerization in human MCF7 cells by immunofluorescence analysis. Format: cell-based. Summed up: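 MCF-7 cells grown and treated on chamber slides, fixed in ice-cold 100% methanol, washed in PBS with 0.1% Triton X-100, blocked 30 min in 5% BSA, then mouse anti-tubulin for 1 h and Alexa 488 secondary for 1 h; DNA counterstained with 0.2 μg/mL propidium iodide for 2 min. Paclitaxel and PBOX-15 served as tubulin controls.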

Assay [2] deals with K562. Description: Induction of cell cycle arrest in human K562 cells assessed as accumulation at G2/M phase after 24 hrs by propidium iodide staining based flow cytometric analysis. Format: functional. Summed up:
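Propidium iodide/RNase A flow cytometry of ethanol-fixed cells, 10,000 gated events at 488 nm; G2/M fraction measured after 18 h treatment (HL-60, MCF-7) or 24 h (K562); mean ± S.E.M. of three independent experiments.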

Take `COc1ccc(-c2[nH]c3ccccc3c2/C=C(\C#N)S(=O)(=O)c2ccccc2)cc1`: in assay [1], the result was Active. For the same molecule, the Activity in assay [2] worked out at 42.4%.
